{"data": "Experimental data gathered from unrelated publications", "Adora2a": "Adenosine receptor A2a (Adora2a, Rattus norvegicus, UniProt P30543)", "Sterol carrier protein 2": "Sterol carrier protein 2 (Aedes aegypti, UniProt Q86PR3)", "note": "Compare with care: the assays were run in different laboratories."}
{"SMILES": "CN1CCN(c2ccc(Nc3ncc4cc(C#N)c(=O)n(C5CCCC5)c4n3)cc2)CC1", "target": "Calcium/calmodulin-dependent protein kinase type II subunit delta (CAMK2D, Homo sapiens, UniProt Q13557)", "assay": "enzyme activity, inhibitor", "quantity": "IC50", "result": "1600 nM"}
{"SMILES": "CCCCCC(C)N1CCCn2c1nc1c2c(=O)n(C)c(=O)n1C (centres unmarked)", "target": "Adora2a", "assay": "ligand displacement, radioligand", "conditions": "cell membranes", "quantity": "Ki", "result": "2380 nM"}
{"SMILES": "O=C(/C=C/c1ccc(O)cc1)/C=C/c1ccc(O)cc1", "target": "Sterol carrier protein 2", "assay": "ligand displacement, fluorescence", "quantity": "EC50", "result": "2380 nM"}
{"SMILES": "Cc1cc(Nc2cc3ncccc3c(N[C@@H]3C[C@H]4CC[C@@H](C3)N4CCC#N)n2)n[nH]1", "target": "Mitogen-activated protein kinase kinase kinase 9 (MAP3K9, Homo sapiens, UniProt P80192)", "assay": "binding, competition with immobilised ligand", "quantity": "Kd", "result": "54 nM"}
{"SMILES": "CCCS(=O)(=O)Nc1ccc(F)c(C(=O)c2c[nH]c3ncc(-c4ccc(Cl)cc4)cc23)c1F", "target": "Mitogen-activated protein kinase kinase kinase 20, non-phosphorylated (MAP3K20, Homo sapiens, UniProt Q9NYL2)", "assay": "binding, ITC", "quantity": "Kd", "result": "29 nM"}
{"SMILES": "CCCN1CCN(c2ccc(-c3cncc(Cl)c3N3CCC4(CCNC4=O)CC3)cc2)CC1", "target": "E3 ubiquitin-protein ligase NEDD4 (Homo sapiens, UniProt P46934)", "assay": "cell-free assay", "conditions": "lysate", "quantity": "Kd", "result": "18400 nM"}
{"SMILES": "C=CN1CCCn2c1nc1c2c(=O)n(C)c(=O)n1C", "target": "Adora2a", "assay": "ligand displacement, radioligand", "conditions": "cell membranes", "quantity": "Ki", "result": "> 25000 nM"}
{"SMILES": "Cc1cnc(-c2ccc(-c3ccc(NC(=O)Nc4c(F)cc(F)cc4F)cc3F)c3c2C(=O)NC3)[nH]1", "target": "BDNF/NT-3 growth factors receptor (NTRK2, Homo sapiens, UniProt Q16620)", "assay": "binding, competition with immobilised ligand", "quantity": "Kd", "result": "4.5 nM"}
{"SMILES": "CCCCCCCCCCCCCCCC(=O)OC[C@H](COP(=O)(O)OC1[C@H](O)[C@H](O)C(OP(=O)(O)O)[C@H](O)[C@H]1O)OC(=O)CCCCCCCCCCCCCCC (some centres unmarked)", "target": "SHC-transforming protein 1 (Homo sapiens, UniProt P29353)", "assay": "binding, fluorescence", "quantity": "Kd", "result": "4100 nM"}
{"SMILES": "N[C@@H](CCC(=O)O)C(=O)O", "target": "Metabotropic glutamate receptor 4 (Grm4, Rattus norvegicus, UniProt P31423)", "assay": "ion flux, agonist", "quantity": "EC50", "result": "7900 nM"}
{"SMILES": "O=C1/C(=C/c2ccco2)CCC/C1=C\\c1ccco1", "target": "Sterol carrier protein 2", "assay": "ligand displacement, fluorescence", "quantity": "EC50", "result": "62900 nM"}
